Assay results taken from ChEMBL document CHEMBL3351225, “Design, synthesis, and structure-activity and structure-pharmacokinetic relationship studies of novel [6,6,5] tricyclic fused oxazolidinones leading to the discovery of a potent, selective, and orally bioavailable FXa inhibitor” (J Med Chem, 2014).

Tests used:
Coagulation factor X = Coagulation factor X (Homo sapiens, UniProt P00742); test: Inhibition of human factor 10a using N-Z-D-Arg-Gly-Arg-pNA, S-2765 chromogenic substrate
[1] = AUC (0 to infinity) in Sprague-Dawley rat at 3 mg/kg, iv; type: ADME, organism-based; parameters: time infinity, dose 3 mg/kg, route intravenous; conditions: plasma
Summary of the method: (§1)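 Male Sprague-Dawley rats, 200−220 g, four per group. Vehicle was 5% DMSO + 5% Tween-80 in 90% saline. The reference drug was given in 10% DMSO + 10% Tween-80 + 80% PEG400 (40% solution in saline). Serial retrobulbar vein samples were quantified by LC-MS. Parameters came from noncompartmental analysis of mean plasma concentrations.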

[2] = AUC (0 to infinity) in Sprague-Dawley rat at 10 mg/kg, po; type: ADME, organism-based; parameters: time infinity, dose 10 mg/kg, route oral; conditions: plasma; summary of the method: as §1
[3] = Elimination half life in Sprague-Dawley rat at 3 mg/kg, iv; type: ADME, organism-based; parameters: dose 3 mg/kg, route intravenous; conditions: in vivo, read-out: beta t1/2 (converted); summary of the method: as §1
[4] = Cmax in Sprague-Dawley rat at 10 mg/kg, po; type: ADME, organism-based; parameters: dose 10 mg/kg, route oral; conditions: in vivo; summary of the method: as §1
Prothrombin = Prothrombin (Homo sapiens, UniProt P00734); test: Inhibition of human factor 2a using L-pyro-Glu-Pro-ArgpNA, S-2366 chromogenic substrate
Summary of the method: (§2)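 Human enzyme and inhibitor were premixed and preincubated, then the chromogenic substrate was added. Substrate levels: 300 μM S-2765 (FXa, trypsin); 200 μM S-2366 (FIIa); 2 mM S-2366 (FVIIa, FXIa). pNA release was monitored continuously at 405 nm for 20 min at 37 °C. IC50 was obtained by nonlinear regression.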

[5] = Oral bioavailability in Sprague-Dawley rat at 10 mg/kg; type: ADME, organism-based; conditions: in vivo; summary of the method: as §1
Coagulation factor IX = Coagulation factor IX (Homo sapiens, UniProt P00740); test: Inhibition of human factor 9a using CH3SO2-(D)CHG Gly-Arg-pNA, Biophen-CS51 chromogenic substrate
[6] = Plasma clearance in Sprague-Dawley rat at 3 mg/kg, iv; type: ADME, organism-based; parameters: dose 3 mg/kg, route intravenous; summary of the method: as §1
Coagulation factor XI = Coagulation factor XI (Homo sapiens, UniProt P03951); test: Inhibition of human factor 11a using S-2366 chromogenic substrate; summary of the method: as §2
[7] = Elimination half life in Sprague-Dawley rat at 10 mg/kg, po; type: ADME, organism-based; parameters: dose 10 mg/kg, route oral; conditions: in vivo, read-out: beta t1/2 (converted); summary of the method: as §1
Trypsin = Trypsin (Homo sapiens, UniProt P07477+P07478+P35030); test: Inhibition of human trypsin using N-Z-D-Arg-Gly-Arg-pNA, S-2765 chromogenic substrate; type: protein assay; summary of the method: as §2
[8] = Tmax in Sprague-Dawley rat at 10 mg/kg, po; type: ADME, organism-based; parameters: dose 10 mg/kg, route oral; conditions: in vivo; summary of the method: as §1
Plasma [9] = test: Anticoagulant activity in citrated rabbit plasma assessed as activated partial thromboplastin time preincubated for 10 mins at 37 degC by coagulometry; type: functional, Oryctolagus cuniculus
Summary of the method: (§3)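 Test compound or DMSO added to citrated rabbit plasma (3.8% sodium citrate, 10:90 v/v) and preincubated 10 min at 37 °C. PT and aPTT clotting times measured on a coagulometer with commercial kits. Activity expressed as the concentration needed to double plasma clotting time (CT2, μM).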

Coagulation factor VII = target: T1, Coagulation factor VII (Homo sapiens, UniProt P08709); test: Inhibition of human factor 7a using S-2366 chromogenic substrate; summary of the method: as §2
T1 sequence (P08709 whole entry): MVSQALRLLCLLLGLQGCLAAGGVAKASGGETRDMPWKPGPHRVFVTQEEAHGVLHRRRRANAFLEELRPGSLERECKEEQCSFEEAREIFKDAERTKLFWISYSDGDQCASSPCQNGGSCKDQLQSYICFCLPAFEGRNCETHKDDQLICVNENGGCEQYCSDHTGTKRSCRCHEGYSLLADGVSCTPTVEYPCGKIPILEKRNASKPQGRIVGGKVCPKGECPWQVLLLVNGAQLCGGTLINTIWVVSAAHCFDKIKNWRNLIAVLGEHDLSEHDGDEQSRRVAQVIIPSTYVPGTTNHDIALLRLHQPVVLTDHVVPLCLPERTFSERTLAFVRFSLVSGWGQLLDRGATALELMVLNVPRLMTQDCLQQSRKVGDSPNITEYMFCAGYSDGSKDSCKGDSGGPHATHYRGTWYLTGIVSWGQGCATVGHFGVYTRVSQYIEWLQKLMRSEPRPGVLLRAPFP

Plasma [10] = test: Anticoagulant activity in citrated rabbit plasma assessed as drug concentration required to double plasma clotting time preincubated for 10 mins at 37 degC by coagulometry; type: functional, Oryctolagus cuniculus; summary of the method: as §3
[11] = Volume of distribution at steady state in Sprague-Dawley rat at 3 mg/kg, iv; type: ADME, organism-based; parameters: dose 3 mg/kg, route intravenous; conditions: in vivo, read-out: Vdss; summary of the method: as §1

Coagulation factor X, sequence (P00742 41-179 limits assumed): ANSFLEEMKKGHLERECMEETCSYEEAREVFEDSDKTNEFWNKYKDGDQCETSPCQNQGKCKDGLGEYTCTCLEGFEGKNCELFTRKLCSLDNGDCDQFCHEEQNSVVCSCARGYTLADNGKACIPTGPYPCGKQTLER
Coagulation factor X, sequence (P00742 235-488 limits assumed): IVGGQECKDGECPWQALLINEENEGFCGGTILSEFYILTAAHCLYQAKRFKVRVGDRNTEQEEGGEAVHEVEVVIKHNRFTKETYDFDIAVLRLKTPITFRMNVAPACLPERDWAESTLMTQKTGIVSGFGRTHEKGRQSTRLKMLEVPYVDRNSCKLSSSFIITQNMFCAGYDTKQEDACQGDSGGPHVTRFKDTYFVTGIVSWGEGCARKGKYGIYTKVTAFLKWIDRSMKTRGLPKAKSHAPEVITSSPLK
Coagulation factor XI, sequence (P03951 19-387 limits assumed): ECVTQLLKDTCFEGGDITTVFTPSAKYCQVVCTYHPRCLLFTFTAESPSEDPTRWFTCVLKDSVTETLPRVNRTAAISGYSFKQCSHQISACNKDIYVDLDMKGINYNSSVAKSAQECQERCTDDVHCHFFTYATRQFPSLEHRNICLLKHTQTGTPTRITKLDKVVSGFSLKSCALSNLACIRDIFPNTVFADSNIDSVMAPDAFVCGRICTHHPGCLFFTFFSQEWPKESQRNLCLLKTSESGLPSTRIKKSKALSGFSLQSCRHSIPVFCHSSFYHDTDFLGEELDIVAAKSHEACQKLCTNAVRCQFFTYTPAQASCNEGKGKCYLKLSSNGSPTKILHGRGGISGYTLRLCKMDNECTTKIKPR
Coagulation factor XI, sequence (P03951 388-625 limits assumed): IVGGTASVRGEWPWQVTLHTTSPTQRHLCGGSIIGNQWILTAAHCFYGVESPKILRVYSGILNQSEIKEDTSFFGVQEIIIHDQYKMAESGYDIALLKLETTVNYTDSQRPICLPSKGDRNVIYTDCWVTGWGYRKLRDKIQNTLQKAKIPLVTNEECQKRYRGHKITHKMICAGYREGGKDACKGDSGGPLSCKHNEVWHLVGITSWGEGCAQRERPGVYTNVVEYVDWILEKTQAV
Coagulation factor IX, sequence (P00740 47-191 limits assumed): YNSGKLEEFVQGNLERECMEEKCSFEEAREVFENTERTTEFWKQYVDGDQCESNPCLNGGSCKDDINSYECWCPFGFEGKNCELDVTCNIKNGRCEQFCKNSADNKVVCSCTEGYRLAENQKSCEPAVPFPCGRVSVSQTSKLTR
Coagulation factor IX, sequence (P00740 227-461 limits assumed): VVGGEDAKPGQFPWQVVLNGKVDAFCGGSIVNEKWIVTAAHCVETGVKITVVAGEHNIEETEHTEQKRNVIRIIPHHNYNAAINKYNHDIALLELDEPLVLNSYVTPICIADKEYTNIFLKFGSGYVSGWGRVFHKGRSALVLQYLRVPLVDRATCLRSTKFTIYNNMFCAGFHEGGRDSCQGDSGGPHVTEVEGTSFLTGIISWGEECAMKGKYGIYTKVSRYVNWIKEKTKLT

O=C(NC[C@@H]1OC(=O)N2c3ccc(N4CCOCC4=O)cc3OC[C@@H]12)c1cc2ccc(Cl)cc2s1
IC50 (Coagulation factor X): 1750 nM

O=C(NC[C@@H]1OC(=O)N2c3ccc(N4CCOCC4=O)cc3OC[C@@H]12)c1cc2cc(Cl)ccc2s1
IC50 (Coagulation factor X): 25900 nM

O=C(NC[C@@H]1OC(=O)N2c3ccc(N4CCOCC4=O)cc3OC[C@@H]12)c1cc2c(Cl)cccc2s1
IC50 (Coagulation factor X): > 100000 nM

O=C(NC[C@@H]1OC(=O)N2c3ccc(N4CCOCC4=O)cc3OC[C@@H]12)c1sc2cc(Cl)ccc2c1Cl
IC50 (Coagulation factor X): > 100000 nM

O=C(CSCCCl)NC[C@@H]1OC(=O)N2c3ccc(N4CCOCC4=O)cc3OC[C@@H]12
IC50 (Coagulation factor X): > 100000 nM

O=C(NC[C@@H]1OC(=O)N2c3ccc(N4CCOCC4=O)cc3OC[C@@H]12)C(Cl)Cl
IC50 (Coagulation factor X): 52700 nM

O=C(NC[C@@H]1OC(=O)N2c3ccc(N4CCOCC4=O)cc3OC[C@@H]12)Nc1ccc(Cl)s1
IC50 (Coagulation factor X): 88.5 nM

O=C(NC[C@@H]1OC(=O)N2c3ccc(N4CCOCC4=O)cc3OC[C@@H]12)Nc1ccc(Cl)cc1
IC50 (Coagulation factor X): 32.1 nM

O=C(NC[C@@H]1OC(=O)N2c3ccc(N4CCOCC4=O)cc3OC[C@@H]12)C(=O)Nc1ccc(Cl)s1
IC50 (Coagulation factor X): 560 nM

O=C(NC[C@@H]1OC(=O)N2c3ccc(N4CCOCC4=O)cc3OC[C@@H]12)C(=O)Nc1ccc(Cl)cn1
IC50 (Coagulation factor X): 1210 nM

O=C(NC[C@@H]1OC(=O)N2c3ccc(N4CCOCC4=O)cc3OC[C@@H]12)C(=O)Nc1ccc(Cl)cc1
IC50 (Coagulation factor X): 310 nM

O=C(Nc1ccc(Cl)s1)[C@@H]1OC(=O)N2c3ccc(N4CCOCC4=O)cc3OC[C@@H]12
IC50 (Coagulation factor X): > 100000 nM

O=C(Nc1ccc(Cl)cn1)[C@@H]1OC(=O)N2c3ccc(N4CCOCC4=O)cc3OC[C@@H]12
IC50 (Coagulation factor X): > 100000 nM

O=C(NC[C@@H]1OC(=O)N2c3ccc(N4CCOCC4=O)cc3SC[C@@H]12)c1ccc(Cl)s1
AUC(0-inf) [1]: 5700 ng·h/mL
AUC(0-inf) [2]: 1480 ng·h/mL
half-life [3]: 0.89 h
Cmax [4]: 167 ng/mL
IC50 (Prothrombin): > 100000 nM
bioavailability [5]: 7.4%
IC50 (Coagulation factor IX): > 100000 nM
clearance [6]: 8.82 mL/min/kg
IC50 (Coagulation factor XI): > 100000 nM
half-life [7]: 3.15 h
IC50 (Trypsin): > 100000 nM
IC50 (Coagulation factor X): 2.51 nM
Tmax [8]: 4 h
2aPTT (Plasma [9]): 0.33 µM
IC50 (Coagulation factor VII): > 100000 nM
Activity (Plasma [10]): 0.58 µM
Vd [11]: 0.574 L/kg

O=C(NC[C@@H]1OC(=O)N2c3ccc(N4CCCCC4=O)cc3SC[C@@H]12)c1ccc(Cl)s1
IC50 (Coagulation factor X): 4.89 nM
2aPTT (Plasma [9]): 0.62 µM
Activity (Plasma [10]): 0.64 µM

O=C(NC[C@@H]1OC(=O)N2c3ccc(N4CCOCC4=O)cc3SC[C@@H]12)c1ccc(Cl)cc1
IC50 (Coagulation factor X): 45.2 nM

O=C(NC[C@@H]1OC(=O)N2c3ccc(N4CCOCC4=O)cc3[S+]([O-])C[C@@H]12)c1ccc(Cl)s1 (stereo partly drawn)
IC50 (Coagulation factor X): 64 nM

O=C(NC[C@@H]1OC(=O)N2c3ccc(N4CCOCC4=O)cc3S(=O)(=O)C[C@@H]12)c1ccc(Cl)s1
AUC(0-inf) [1]: 6120 ng·h/mL
AUC(0-inf) [2]: 1540 ng·h/mL
half-life [3]: 0.54 h
Cmax [4]: 917 ng/mL
bioavailability [5]: 7.3%
clearance [6]: 8.22 mL/min/kg
half-life [7]: 2.14 h
IC50 (Coagulation factor X): 17.4 nM
Tmax [8]: 0.38 h
2aPTT (Plasma [9]): 0.76 µM
Activity (Plasma [10]): 0.47 µM
Vd [11]: 0.154 L/kg

O=C(NC[C@@H]1OC(=O)N2c3ccc(N4CCCCC4=O)cc3S(=O)(=O)C[C@@H]12)c1ccc(Cl)s1
IC50 (Coagulation factor X): 50.5 nM

CS(=O)(=O)c1ccccc1-c1ccc2c(c1)SC[C@H]1[C@H](CNC(=O)c3ccc(Cl)s3)OC(=O)N21
IC50 (Coagulation factor X): 20.9 nM

CS(=O)(=O)c1ccccc1-c1ccc2c(c1)SC[C@H]1[C@H](CNC(=O)c3ccc(Cl)cc3)OC(=O)N21
IC50 (Coagulation factor X): 1610 nM

O=C(NC[C@@H]1OC(=O)N2c3ccc(N4CCCCC4=O)cc3CC[C@@H]12)c1ccc(Cl)s1
IC50 (Coagulation factor X): 6.59 nM

CC(C)(C)OC(=O)N1C[C@H]2[C@H](CNC(=O)c3ccc(Cl)s3)OC(=O)N2c2ccc(N3CCCCC3=O)cc21
IC50 (Coagulation factor X): 8180 nM

O=C(NC[C@@H]1OC(=O)N2c3ccc(N4CCCCC4=O)cc3NC[C@@H]12)c1ccc(Cl)s1
IC50 (Coagulation factor X): 15.2 nM
